Data reported in PubChem BioAssay AID624038 (The Scripps Research Institute Molecular Screening Center, 2012).
Where “and” joins values, the source holds several entries; their conditions need not be identical. Identical values can stand only once. The campaign covered roughly 360,000 compounds. About 1,100 (0.31%) were called active.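 How the source made its calls: active means activation above the run cutoff, the mean activation of all test compounds plus 3 SD (cut at about 18% in these data); inactive means the rest.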 What follows is part of a selection rich in actives, with near analogues and random picks from the rest. Where a structure was tested more than once in an assay, its records may differ in their call.

These molecules were tested against Muscarinic acetylcholine receptor M5 (Homo sapiens) (UniProt P08912) (assay: human M5 muscarinic receptor positive allosteric modulators, primary screen, CHO-K1 cells, Fluo-8 calcium fluorescence (AID 624038)). Conditions: CHO-K1 hM5, Fluo-8 calcium, ACh EC20 PAM; at 3 µM; stronger effect = higher value; 0% = ACh EC20, 100% = ACh EC100.
Sequence of Muscarinic acetylcholine receptor M5 (Homo sapiens) (P08912 whole entry, looked up): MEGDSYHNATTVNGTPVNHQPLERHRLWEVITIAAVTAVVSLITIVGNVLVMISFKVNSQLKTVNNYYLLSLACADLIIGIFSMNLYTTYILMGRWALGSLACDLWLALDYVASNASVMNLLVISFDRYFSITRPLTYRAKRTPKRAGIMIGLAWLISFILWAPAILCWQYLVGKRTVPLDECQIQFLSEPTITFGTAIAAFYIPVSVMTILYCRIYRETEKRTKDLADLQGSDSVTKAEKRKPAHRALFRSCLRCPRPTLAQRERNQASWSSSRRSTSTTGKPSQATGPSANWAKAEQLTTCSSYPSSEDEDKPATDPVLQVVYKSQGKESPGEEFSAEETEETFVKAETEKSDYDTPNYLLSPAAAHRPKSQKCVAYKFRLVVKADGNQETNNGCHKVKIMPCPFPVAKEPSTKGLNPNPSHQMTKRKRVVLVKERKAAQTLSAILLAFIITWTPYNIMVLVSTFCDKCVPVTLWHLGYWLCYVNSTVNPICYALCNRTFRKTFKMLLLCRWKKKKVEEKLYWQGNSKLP
Procedure, shortened: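 Assay system – human M5 receptor in CHO-K1 cells · Read-out – % activation, ACh-normalized · Technique – Fluo-8 calcium fluorescence · Dosing – single-point, 3 µM nominal · Incubation – Fluo-8 loading 80 min at 37 °C plus 30 min room temperature · Repeats – singlicate, one well per test compound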
With `CC(=O)NC(c1ccccc1)c1nc(-c2cccc(C(C)C)c2)cs1` (centres undefined) the activation was -1.15% (inactive). In the case of `O=C(CS(=O)(=O)c1ccccc1)Nc1ccc(S(=O)(=O)Nc2ccccn2)cc1`, the activation is reported as -5.27% (inactive). For `COC(=O)c1cccc([N+](=O)[O-])c1CS(=O)(=O)c1ccc(C)cc1`, the activation was -5.08% (inactive). In the case of `CC(=O)N1c2ccc(S(=O)(=O)N3CCC(C(=O)NC4CCCCC4C)CC3)cc2CC1C` (centres undefined), the activation is reported as -5.55% (inactive). With `CC1CN(CCOc2ccccc2[N+](=O)[O-])CC(C)O1` (centres undefined) the activation was 8.76% (inactive). With `CC1(C)CC(=O)C(C=NCCN2CCN(C(=S)Nc3cccc(Cl)c3)CC2)=C(O)C1` the activation was 0.98% (inactive). In the case of `Cc1cccc(Nc2nc(-c3ccccc3)cs2)n1`, the activation is reported as 22.1% (active). In the case of `CCOC(=O)CNC(=O)/C=C/c1c(Cl)cccc1Cl`, the activation is reported as 20.4% (active). In the case of `CN(Cc1ccccc1)C(=O)C(=O)c1cn(CC(=O)N2CCCC2)c2ccccc12`, the activation is reported as -2.13% (inactive). In the case of `COc1ccc2c(c1OC)C(=O)OC2Nc1nc(-c2ccccc2)cs1` (centres undefined), the activation is reported as 4.62% (inactive). `C=CC[C@@H](CC(=O)N[C@@H](CO)Cc1ccccc1)C(=O)N[C@H](COC(=O)[C@H](CC=C)CC(=O)OC(C)(C)C)Cc1ccccc1` was tested, and the activation was 12.5% (inactive). `CC(=O)Nc1ccc(N2C(=O)C3C4C=CC(CC4)C3C2=O)cc1` (centres undefined) was tested, and the activation was 3.09% (inactive). In the case of `C=CCn1c(=S)[nH]c2scc(-c3ccco3)c2c1=O`, the activation is reported as -1.04% (inactive). `CCn1c(CNC(=O)c2ccco2)nnc1SCC(=O)Nc1cccc(F)c1` was tested, and the activation was -8.95% (inactive). For `COc1ccccc1-n1c(SCC(=O)O)nc2sc3c(c2c1=O)CCC3`, the activation was 1.79% (inactive). In the case of `Cc1ccc(NC(=O)CSc2nnc(CNC(=O)c3ccccc3F)o2)cc1`, the activation is reported as 0.28% (inactive). With `CCNC(=O)CC1C(=O)N(c2ccc(F)cc2)C(=O)N1Cc1cccs1` (centres undefined) the activation was -0.18% (inactive). In the case of `O=C(CNC(=O)COc1ccccc1)NCCc1ccccn1`, the activation is reported as -11% (inactive). For `Cc1ncn(C23CC4CC(CC(O)(C4)C2)C3)n1`, the activation was 19.2% (active). In the case of `CCc1ccc(N(CC)c2ncnc3nc[nH]c23)cc1`, the activation is reported as -3.31% (inactive). `CC(C)CN1CCNC(=O)C1CC(=O)N(C)CC1CCOCC1` (centres undefined) was tested, and the activation was 1.55% (inactive). With `CN(C)Cc1c(C#N)c2ccccc2n1C` the activation was 18.2% (active). For `Cc1c(C(=O)Nc2cccc(-c3nnc4n3CCCCC4)c2)oc2ccccc12`, the activation was -11.2% (inactive). In the case of `CCC(NC(=O)c1ccccc1NC(=O)c1ccccc1)C(=O)NNC(=O)CSc1nc2ccccc2o1` (centres undefined), the activation is reported as -8.71% (inactive). For `COc1cc(CNCc2ccc3c(c2)OCO3)c([N+](=O)[O-])cc1OC`, the activation was -5.12% (inactive). `CCOC(=O)[C@H]1Nc2ccc(Cl)cc2[C@@H]2[C@H]1C1CC(c3ccccc31)N2C(=O)OCc1ccccc1` (some centres undefined) was tested, and the activation was -15.8% (inactive). With `C[C@@H]1CC[C@]2(O[C@@H](CCO)C[C@H](O)[C@H]2O)O1` the activation was 3.31% (inactive). In the case of `CCOC(=O)c1c(NC(=O)NC(C)(C)C)sc2c1CCN(C)C2`, the activation is reported as -2.43% (inactive). In the case of `COc1ccc(NC(=O)C(C)SCc2ccccc2)cc1` (centres undefined), the activation is reported as 3.94% (inactive). With `CC1CN(CCCOc2ccccc2-c2ccccc2)CC(C)O1` (centres undefined) the activation was 0.63% (inactive). For `COc1ccc(NS(=O)(=O)c2ccc(C)c(C(=O)N(C)Cc3ccc(OC)cc3OC)c2)cc1`, the activation was -3.1% (inactive). For `Cc1cccc(OCC(=O)OCC(=O)Nc2ccc(Cl)cn2)c1`, the activation was 5.11% (inactive). In the case of `COC(=O)CN(C(=S)Nc1ccc(Cl)cc1)C1CC(=O)N(c2ccc(OC)cc2)C1=O` (centres undefined), the activation is reported as -18.4% (inactive). For `CC(C)C(=O)N1CCN(CCN=CC2=C(O)CC(c3ccco3)CC2=O)CC1` (centres undefined), the activation was 18.8% (active) and 2.37% (inactive). For `Cc1ccc(S(=O)(=O)N(Cc2ccccc2)c2ccccn2)cc1[N+](=O)[O-]`, the activation was -10.1% (inactive). In the case of `CSc1ncc(Sc2ccccc2)c(C(=O)O)n1`, the activation is reported as 23.2% (active). In the case of `COc1cc(C2C3=C(CCCC3=O)OC3=C2C(=O)CCC3)ccc1OCC(=O)Nc1ccccc1`, the activation is reported as -5.18% (inactive). `Cc1cccc(C(=O)NC2CCN(CC(=O)Nc3cccc(Cl)c3)CC2)c1` was tested, and the activation was -2.77% (inactive). `COCCCNCC(=O)Nc1sc(C)c(C)c1C(=O)OC` was tested, and the activation was 12.8% (inactive). In the case of `Cc1cccc(N(C(=O)Cc2cccs2)C(C(=O)NC2CCCC2)c2ccsc2)c1` (centres undefined), the activation is reported as -1.6% (inactive). With `S=C(Nc1ccc(Br)cc1Cl)N1CCC2(CC1)OCCO2` the activation was -0.18% (inactive). In the case of `Cc1ccc(C(=O)NC(C)c2ccccc2)cc1Br` (centres undefined), the activation is reported as -0.29% (inactive). In the case of `C=CCN1C(=O)c2ccc(C(=O)N3CCC(C(=O)OCC)CC3)cc2C1=O`, the activation is reported as 44.4% (active). `COc1ccc(OC)c(S(=O)(=O)Nc2c(C)nn(C)c2C)c1` was tested, and the activation was 18.8% (active).
